In the library only some 4% were active in any assay of this set; here they are far more common.
TAAR1 agonist: agonists of human TAAR1 | 0.99% of 360,000 active | activation, % at 3 µM | CHO RD-HGA16 TAAR1, Fluo-8 calcium fluorescence; vehicle wells 0%, saturating PEA agonist 100% | Q96RJ0 | AID 624467;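 active = activation above the mean activation of all test compounds in the run plus 3 SD, cut at about 38% in these data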
Target sequence (Q96RJ0 whole entry, looked up): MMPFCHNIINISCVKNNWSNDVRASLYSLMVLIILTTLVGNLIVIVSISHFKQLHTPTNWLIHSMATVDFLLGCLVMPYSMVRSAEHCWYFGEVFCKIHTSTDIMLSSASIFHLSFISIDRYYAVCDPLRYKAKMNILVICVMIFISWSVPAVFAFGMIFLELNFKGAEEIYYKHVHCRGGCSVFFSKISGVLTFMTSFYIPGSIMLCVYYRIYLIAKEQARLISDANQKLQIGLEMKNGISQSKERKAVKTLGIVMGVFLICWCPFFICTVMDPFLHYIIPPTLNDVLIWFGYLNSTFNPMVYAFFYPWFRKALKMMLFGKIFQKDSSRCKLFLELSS
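Test system: RD-HGA16 (CHO) cells co-expressing Gα16 and hTAAR1 / Benchmarks: DMSO vehicle as 0%, PEA at EC100 as 100% / Repeats: no replicates (n 1) / Measure: % activation from peak over basal fluorescence ratio, DMSO-to-PEA scaled / Timing: 17-24 h plating, Fluo-8 75 min 37 °C, 30 min RT / Technique: kinetic Fluo-8 calcium fluorescence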
CHO parental Ca: counter-screen: ATP calcium response change in parental CHO cells | parental CHO-K1, ATP-induced calcium, Fluo-8 fluorescence | inhibition, % at 5.6 µM | 0.63% of 330,000 active | AID 463079;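 active = inhibition above that plate's mean sample inhibition plus 3 SD, cut at about 26% in these data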
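Test system: untransfected parental CHO cell line. Compound: one dose, 5.6 µM nominal. Detection: intracellular calcium via Fluo-8 no-wash fluorescent dye. Measure: % inhibition. Benchmarks: ATP-challenged DMSO wells low, unchallenged DMSO wells high.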
TAAR1 antagonist: human TAAR1 antagonism | AID 624466 | inhibition, % at 3 µM | Q96RJ0 | 1.5% of 360,000 active | CHO RD-HGA16 TAAR1, Fluo-8 calcium fluorescence, antagonist;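 active = inhibition above a per-plate cutoff, the mean inhibition of test compounds on that plate plus 3 SD, cut at about 49% in these data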
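Test system – hTAAR1-expressing CHO RD-HGA16 cells, Gα16-coupled · Reagent – β-PEA at EC80 concentration, post-compound challenge · Compound dosing – 3 µM, single point · Timing – 140 s kinetic read after compound, 140 s after agonist · Detection – Fluo-8 intracellular calcium dye fluorescence, real-time kinetic reads · Control set – DMSO and EC80 PEA controls · Repeats – n of 1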
OX1R antag-1: OX1R (human) antagonism | OX1R-expressing cells, FRET antagonist read-out | inhibition, % at 6.6 µM | 1.8% of 330,000 active | O43613; in the data active = inhibition mostly above about 38%, no sharp cut-off; inactive = mostly below about 40%
OX1R antag-2: human HCRTR1 antagonism; O43613; CHO/OX1R cells, Fluo-8 calcium fluorescence, orexin A; inhibition, % at 5 µM; 0.43% of 330,000 active; AID 434989;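 active = inhibition above its plate's threshold, mean inhibition of all tested compounds on the plate plus 3 SD, cut at about 37% in these data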
TAAR1 ag confirm: human TAAR1 agonism, confirmed; CHO RD-HGA16 TAAR1, Fluo-8 calcium fluorescence; scaled: DMSO 0%, maximal phenethylamine 100%; activation, % at 3 µM; 82% of 2,400 active; shares compounds with TAAR1 agonist;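 active = activation above a cutoff set at the run's mean compound activation plus 3 SD, cut at about 39% in these data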
Ga16 nonsel ag: nonselective agonism, TAAR1 counter-screen; shares compounds with TAAR1 agonist; CHO-Ga16 parental, Fluo-8 calcium fluorescence; normalized to maximal ATP response, DMSO zero; activation, % at 3 µM; 50% of 2,400 active;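 active = activation above the run cutoff, the mean activation over all tested wells plus 3 SD, cut at about 12% in these data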
TAAR1 desensitize: human TAAR1 agonist that also desensitizes the receptor; shares compounds with TAAR1 agonist; CHO RD-HGA16 hTAAR1, Fluo-8 calcium, beta-PEA response inhibition; inhibition, % at 3 µM; 46% of 2,400 active;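 active = inhibition above the run cutoff, the mean inhibition of all test compounds plus 3 SD, cut at about 49% in these data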;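 also: beta-PEA stimulus applied at its EC80; loss of beta-PEA calcium signal after compound pretreatment read as receptor desensitization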
Ga16 antag count: nonselective Ga16 antagonist in TAAR1 agonist counter-screen. shares compounds with TAAR1 agonist. CHO-Ga16 ATP-induced calcium, Fluo-8 fluorescence. inhibition, % at 3 µM. 39% of 2,400 active;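 active = inhibition above the plate's mean compound inhibition plus 3 SD, computed per plate, cut at about 22% in these data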
A number is an active result; i = inactive; nt = not tested or not shown.

SMILES	TAAR1 agonist	CHO parental Ca	TAAR1 antagonist	OX1R antag-1	OX1R antag-2	TAAR1 ag confirm	Ga16 nonsel ag	TAAR1 desensitize	Ga16 antag count
O=[N+]([O-])c1ccc(Sc2ccccc2)nc1	i	i	i	i	i	nt	nt	nt	nt
COc1ccc(NC(=O)N(C)C[C@@H]2OCc3cnnn3CCCC(=O)N([C@@H](C)CO)C[C@@H]2C)cc1	i	nt	i	nt	nt	nt	nt	nt	nt
O=C(CNCCc1ccccc1)Nc1ccc(C(=O)N2CCCCC2)cc1	46	i	i	i	i	69	i	i	i
COc1cc(NC(=O)c2ccc(C)cc2C)ccc1NC(=O)c1cccs1	i	i	i	i	i	nt	nt	nt	nt
COc1ccc(Nc2nc(N)nc(CN3CCc4ccccc4C3)n2)cc1	44.2	i	i	i	i	88.1	i	i	i
Cc1ccc(S(=O)(=O)n2nc(OC(=O)c3ccccc3C)cc2N)cc1	47.7	i	i	i	i	53.3	32.5	i	22.7
COc1ccc(-c2cnnc(N/N=C/c3ccc(O)c(OC)c3)n2)cc1	i	i	i	i	i	nt	nt	nt	nt
COc1ccc(C(c2nnnn2CCc2ccccc2)N2CCN(C3CCCC3)CC2)cc1 (stereo not given)	71.3	i	54.2	i	i	85.3	i	60.7	i
CCOC(=O)C1C(=O)C=C(/C=C/c2ccc(N(C)C)cc2)CC1c1ccccc1 (stereo not given)	79	41	70	i	i	69	85	85	84
Cc1ccc(S(=O)(=O)c2c(C)cc(C)nc2N2CCCC2)cc1	i	i	i	i	i	nt	nt	nt	nt
CCCc1cnc(Nc2nc(C(N)Cc3ccc(C(F)(F)F)cc3)cs2)nc1 (stereo not given)	68.3	nt	i	nt	nt	79.6	63.0	54.5	59.4
COc1ccc(-c2cc(-c3cccnc3)c(C#N)c(N)n2)cc1	46	i	i	i	i	i	i	i	22
Cc1nc(C(N)=O)c(N)n1CCc1ccccc1	97.9	i	72.3	i	i	70.0	i	i	i
CCOC(=O)c1cnc(COc2ccc(OC)cc2)[nH]c1=O	i	i	i	i	i	nt	nt	nt	nt
CC(C)C[C@H]1CN=C(Nc2ccccc2)N1CCCC1CCCC1	57	i	i	i	i	74	36	i	24
Cc1[nH]c(C)c(S(=O)(=O)NCCc2ccccc2)c1C(=O)N1CCCCC1	53	i	i	i	i	i	i	i	i
O=C(NCC(c1ccco1)N1CCc2ccccc2C1)c1ccc(F)cc1 (stereo not given)	46.2	i	i	i	i	i	i	i	i
CN1C(=O)/C(=C/c2cccc(Cl)c2)Sc2ccc(C(=O)N3CCCC3)cc21	i	i	i	i	i	nt	nt	nt	nt
O=C(c1ccccc1)N1CCC(c2nc(-c3ccc(S(=O)(=O)NCC4CCCO4)cc3)no2)CC1 (stereo not given)	43.2	i	i	i	i	i	i	i	26.9
CCOc1cccc(-c2c(C(=O)N/N=C/c3ccsc3)nnn2-c2nonc2N)c1	118	i	i	i	i	136	93	67	27
O=S(=O)(Nc1ccc(S(=O)(=O)Nc2cccc3ccccc23)cc1)c1ccccc1	41	i	i	i	i	40	i	i	i
CCN1CCN(C(c2ccc(C(F)(F)F)cc2)c2ccc3cccnc3c2O)CC1 (stereo not given)	i	i	i	i	i	nt	nt	nt	nt
COc1cc(/C=C/C(=O)O)ccc1O	i	i	i	i	i	nt	nt	nt	nt
CCOC(=O)c1ccc(NC(=S)NCCc2ccccc2F)cc1	70	i	i	i	i	89	i	86	33
CC(C)OC(=O)N(C)C[C@H]1OCc2cn(nn2)CCCC(=O)N([C@H](C)CO)C[C@@H]1C	i	nt	i	nt	nt	nt	nt	nt	nt
SMILES	TAAR1 agonist	CHO parental Ca	TAAR1 antagonist	OX1R antag-1	OX1R antag-2	TAAR1 ag confirm	Ga16 nonsel ag	TAAR1 desensitize	Ga16 antag count
COC(=O)c1cc(OC)c(OC)cc1NC(=O)c1csc(C)c1	i	i	i	i	i	nt	nt	nt	nt
O=C(O)/C=C/C(=O)NCCC1=CCCCC1	73.0	i	84.3	i	i	95.3	i	97.0	i
Cc1c(C(=O)Nc2ccc(S(=O)(=O)N(C)C3CCN(C)CC3)cc2)oc2ccccc12	i	i	i	i	i	nt	nt	nt	nt
COc1cccc2c(=O)n(CC(=O)Nc3cccc(F)c3)ccc12	60.8	i	i	i	i	45.9	40.1	i	i
Cc1ccc(C(O)c2ncc(-c3cccc(C(F)(F)F)c3)[nH]2)cc1F (stereo not given)	i	nt	i	nt	nt	nt	nt	nt	nt
O=C(N[C@H](C(=O)N1CCC[C@H]1C(=O)NCCc1ccccc1Cl)C1CCCCC1)c1cccs1	nt	nt	nt	nt	nt	nt	i	nt	i
Cc1cccc(N2CCN(C(=S)Nc3ccc4nc(N5CCN(C)CC5)cc(C)c4c3)CC2C)c1 (stereo not given)	93	i	85	i	i	103	44	94	35
CC(=O)Nc1ccc(S(=O)(=O)N(C)CC(=O)OCC(=O)Nc2cccnc2Cl)cc1	i	i	i	i	i	nt	nt	nt	nt
O=C(O)c1ccc(NC(=S)NC(=O)c2ccc3ccccc3c2)cc1	47.1	i	i	i	i	39.6	31.9	i	26.2
O=c1[nH]c(=O)n(Cc2ccco2)c2c1C(C(F)(F)F)(C(F)(F)F)N=C(CCC1CCCCC1)N2	58	i	i	i	i	38	21	56	35
CC(C)c1onc(C(=O)NCCc2ccccc2)c1[N+](=O)[O-]	nt	i	nt	i	i	nt	i	nt	i
CCC1CN(C(=O)N2CCC(C(=O)NCCc3ccccc3)CC2)c2ccccc2O1 (stereo not given)	53.0	i	57.8	i	i	84.2	15.7	83.0	34.2
O=c1ccnc(NCCc2ccccc2)[nH]1	nt	i	nt	i	i	nt	i	nt	i
CCC1CN(C(=O)N2CCC(C(=O)NCc3ccccc3OC)CC2)c2ccccc2O1 (stereo not given)	i	i	i	i	i	nt	nt	nt	nt
CSCCC(NC(=O)c1ccccc1)C(=O)N1CC=C(c2ccccc2)CC1 (stereo not given)	i	i	i	i	i	nt	nt	nt	nt
COC(=O)C1=C(C)N(Cc2cccc(C(F)(F)F)c2)C(=NCc2ccc3c(c2)OCO3)NC1c1ccccc1 (stereo not given)	43	nt	i	nt	nt	47	14	i	27
CCc1ncn(CCc2ccccc2OC)c1C(C)C	53	nt	i	nt	nt	63	i	i	i
O=C(O)c1ccc(Nc2cccc(F)c2)c([N+](=O)[O-])c1	i	i	i	i	i	nt	nt	nt	nt
CCc1ccc(-c2ccc(C(=O)O)c(C)n2)cc1	i	i	i	i	i	nt	nt	nt	nt
CC1(C)CC(=O)C(=Cc2cn(-c3ccccc3)nc2-c2ccccc2)C(=O)C1	i	i	i	i	i	nt	nt	nt	nt
